According to PubChem BioAssay:
Results filed as inconclusive are left out.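 The calls were made as follows, unless noted: active = cell viability at or below a set limit in both duplicate runs, the limit being the all-compound median minus 4 SD (cut at about 23% in these data, passing the limit was not always enough); inconclusive = no clear call, values can overlap the other calls; inactive = the rest.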

Assays:
[1] = S. cerevisiae growth inhibition in permissive medium (OD615), pilot counter-assay for S. cerevisiae lifespan shortening project, permissive growth control (AID 705;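 active = growth inhibition above 25% in both replicates, a cutoff set 3 SD above the mean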); conditions: OD615, 24 h, at 10 µM, hits give high values
Summary of the method: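 System: Engineered DeaD yeast | Buffer or medium: SC raffinose/galactose permissive medium | Doses: 10 µM single dose, 0.25% DMSO | Times: 24 h exposure, 30 °C | Measured by: OD615 turbidity read | Read-out: Yeast growth inhibition indicated by reduced 24 h OD615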

[2] = S. cerevisiae growth inhibition in restrictive medium, OD615, pilot screen, restrictive growth control, yeast lifespan reduction project (AID 706;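 active = growth inhibition above a set limit, 3 SD over mean compound inhibition, in both replicates, cut at about 43% in these data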;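 also: modified DeaD lifespan yeast strain shifted to restrictive glucose medium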); conditions: OD615, 48 h, at 10 µM, hits give high values
Summary of the method: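 Assay system: engineered S. cerevisiae DeaD strain; Buffer or medium: CSMM-D glucose medium; Dosing: 10 µM compound, 0.25% DMSO; Times: cell pre-growth 4 h, compound exposure 48 h, 30 °C; Detection: absorbance (optical density) measured at 615 nm.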

[3] = doxorubicin toxicity protection in MRP-1 cells – H69AR cells, CellTiter-Glo, duplicate, MRP-1 activator project, pilot screen (AID 807;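 active = viability increase at or above a cutoff of the median across tested compounds plus 3 SD, cut at about 8.5% in these data, passing the limit was not always enough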;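 also: compound pretreatment 18-22 h then 72 h combined with doxorubicin; 0% = doxorubicin alone and 100% = vehicle without doxorubicin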); conditions: H69AR viability with doxorubicin, CellTiter-Glo luminescence; at 10 µM; hits give high values
[4] = viability of HCT116 without oncogenic beta-catenin – human colon tumor cells, pilot screen (AID 823); conditions: HCT116 beta-catenin knockout viability, CellTiter-Glo, 60 h; at 10 µM; hits give low values;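 also: 0% = wells killed by 20 µM Hyamine and 100% = untreated DMSO cell wells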
[5] = viability of PTEN-null HCT116 cells – cell-based, HCT116 clonal line, CellTiter-Glo, pilot screen (AID 824;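 active = viability at or below 27.92% in each of two runs, the all-compound median minus 4 SD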;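 also: 0% = 20 µM Hyamine control and 100% = vehicle cell control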); conditions: HCT116 PTEN-deleted viability, 60 h, at 10 µM, hits give low values
[6] = RAM pathway blockade in budding yeast – dse1pr::URA3 reporter, 5-FOA selection, pilot screen (AID 869;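 active = inhibition over a set limit, the all-compound mean plus 3 SD, in both replicate runs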;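 also: 0% = DMSO wells with no growth and 100% = 10 µM 1-NA-PP1 with full growth; RAM network block rescues cells from 5-FOA so hits raise OD615 growth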); conditions: S. cerevisiae dse1pr::URA3 5-FOA growth, OD615, 2 d; at 10 µM; hits give high values; strain carries analog-sensitive mutant Cbk1 kinase
[7] = RAM signaling pathway blockade in yeast – S. cerevisiae, Pdr1DBD-CYC8 efflux-inhibited sensitized strain, primary screen (AID 1298;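 active = RAM network inhibition above 8.4% in each of two replicates, 3 SD over the compound average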;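 also: 0% = DMSO untreated cells without growth and 100% = 10 µM 1-NA-PP1 full growth; higher means more yeast growth rescued from 5-FOA killing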); conditions: S. cerevisiae cbk1-as DSE1-URA3 strain, 5-FOA growth OD615, 2 d; at 50 µM; hits give high values

CCOCCCNC(=O)c1cn(CC(C)C)c(=O)c2cc(OC)c(OC)cc12
inactive: growth inhibition [1] -22.4% | growth inhibition [2] -25.7% | viability increase [3] -2.7% | viability [4] 98.5% | viability [5] 97.9% | inhibition [6] 0.375% | RAM network inhibition [7] 4.93%

COc1cc(C2C(C(=O)c3cccs3)=C(O)C(=O)N2Cc2ccco2)cc(OC)c1OC (stereo not drawn)
inactive: growth inhibition [1] -6.95% | growth inhibition [2] -3.81% | viability increase [3] -4.93% | viability [4] 93.1% | viability [5] 92.4% | inhibition [6] 2.94% | RAM network inhibition [7] 5%

Cc1nn(C(=O)c2cccs2)c(N)c1-c1ccccc1
inactive: growth inhibition [1] 2.29% | growth inhibition [2] 5.9% | viability increase [3] 0.4% | viability [4] 84.4% | viability [5] 96% | inhibition [6] 0.035% | RAM network inhibition [7] 2.36%

Cc1cnc(NC(=O)c2ccc(-c3nc4ccccc4s3)o2)s1
inactive: growth inhibition [1] -7.12% | growth inhibition [2] 10.2% | viability increase [3] -3.16% | viability [4] 98.1% | viability [5] 96.3% | inhibition [6] 0.165% | RAM network inhibition [7] 0.78%

Cc1cc2oc(C(=O)NCc3ccncc3)c(C)c2cc1C
inactive: growth inhibition [1] -3.59% | growth inhibition [2] 10.7% | viability increase [3] 0.54% | viability [4] 96.4% | viability [5] 89.6% | inhibition [6] 0.7% | RAM network inhibition [7] -0.89%

Cn1cc(SCC(=O)Nc2ccc3c(c2)OCO3)c2ccccc21
inactive: growth inhibition [1] -6.75% | growth inhibition [2] -9.39% | viability increase [3] -2.72% | viability [4] 100% | viability [5] 92.9% | inhibition [6] 1.69% | RAM network inhibition [7] 2.23%

COc1ccc(S(=O)(=O)Cc2ccc(C(=O)NCc3cccs3)o2)cc1
inactive: growth inhibition [1] -2.92% | growth inhibition [2] -21.2% | viability increase [3] -4.71% | viability [4] 94.7% | viability [5] 87.1% | inhibition [6] 1.21% | RAM network inhibition [7] 3.04%

O=C(Cn1cnc2ccccc2c1=O)N(Cc1ccco1)c1ccc(O)cc1
inactive: growth inhibition [1] -4.45% | growth inhibition [2] -19.6% | viability increase [3] -1.76% | viability [4] 92% | viability [5] 89.8% | inhibition [6] 0.94% | RAM network inhibition [7] -0.26%

COc1ccc(NC(=O)Nc2cccc(OC)c2)cc1
inactive: growth inhibition [1] -3.64% | growth inhibition [2] -19.4% | viability increase [3] -0.65% | viability [4] 95.3% | viability [5] 93.4% | inhibition [6] 1.02% | RAM network inhibition [7] 1.14%

COc1ccc(CCNC(=O)CCn2c(=O)oc3ccccc32)cc1OC
inactive: growth inhibition [1] -6.99% | growth inhibition [2] -12.8% | viability increase [3] -0.1% | viability [4] 105% | viability [5] 97.9% | inhibition [6] 1.47% | RAM network inhibition [7] 1.61%

CC1Cc2nc(SCC(=O)NCc3ccco3)n(Cc3ccccc3)c(=O)c2S1 (stereo not drawn)
inactive: growth inhibition [1] -6.15% | growth inhibition [2] -15.7% | viability increase [3] -6.41% | viability [4] 91.1% | viability [5] 87.3% | inhibition [6] 3.45% | RAM network inhibition [7] 3.84%

COCCNC(=O)CN1C(=O)CSc2cc(S(=O)(=O)N3CCCCCC3)ccc21
inactive: growth inhibition [1] -5.04% | growth inhibition [2] -4.12% | viability increase [3] -1.52% | viability [4] 98.9% | viability [5] 109% | inhibition [6] 2.73% | RAM network inhibition [7] -0.32%

CCOC(=O)C1=C(C)N(C)C(C)=C(C(=O)OCC)C1c1ccccn1
inactive: growth inhibition [1] -13.2% | growth inhibition [2] -14.6% | viability increase [3] -0.35% | viability [4] 96.2% | viability [5] 91.6% | inhibition [6] 1.98% | RAM network inhibition [7] 0.62%

COc1c(Cl)ccc(Cl)c1C(=O)OCC(=O)O
inactive: growth inhibition [1] -7.06% | growth inhibition [2] -27.7% | viability increase [3] -2.73% | viability [4] 86% | viability [5] 86.9% | inhibition [6] 1.39% | RAM network inhibition [7] 4.54%

CCn1c(C2CC(=O)N(Cc3ccccc3)C2)nc2ccccc21 (stereo not drawn)
inactive: growth inhibition [1] 7.85% | growth inhibition [2] 7.52% | viability increase [3] -2.06% | viability [4] 102% | viability [5] 91.3% | inhibition [6] -0.3% | RAM network inhibition [7] 4.25%

COc1ccc(N2CCN(C3CC(=O)N(C)C3=O)CC2)cc1 (stereo not drawn)
inactive: growth inhibition [1] -3.33% | growth inhibition [2] 2.79% | viability increase [3] -0.79% | viability [4] 103% | viability [5] 100% | inhibition [6] 1.95% | RAM network inhibition [7] 4.13%

OC1CCN(c2c3c(nc4cc(-c5cccc(F)c5)nn24)CCCC3)CC1
inactive: growth inhibition [1] 2.2% | growth inhibition [2] -11.2% | viability increase [3] -6.47% | viability [4] 73.8% | viability [5] 65% | inhibition [6] 2.02% | RAM network inhibition [7] 9.14%

COC(=O)C1Sc2[nH]c(=O)sc2C(c2ccc(Cl)cc2)C1C(=O)OC (stereo not drawn)
inactive: growth inhibition [1] -14.8% | growth inhibition [2] -14.8% | viability increase [3] -5.67% | viability [4] 91.3% | viability [5] 88.7% | inhibition [6] 4.36% | RAM network inhibition [7] 2.45%

CC(C)(C)NC(=O)C1CCCN(S(=O)(=O)c2cccc3cccnc23)C1 (stereo not drawn)
inactive: growth inhibition [1] -5.03% | growth inhibition [2] 3.88% | viability increase [3] -2.62% | viability [4] 103% | viability [5] 96.1% | inhibition [6] 1.6% | RAM network inhibition [7] 0.52%

CCOc1ccccc1N1C(=O)CC(N(O)c2ccccc2)C1=O (stereo not drawn)
inactive: growth inhibition [1] -13.4% | growth inhibition [2] -4.14% | viability increase [3] -5.35% | viability [4] 106% | viability [5] 96.3% | inhibition [6] 0.17% | RAM network inhibition [7] 12.8%

CCOC(=O)Cn1nc(C)c(-c2ccccc2)c1N
inactive: growth inhibition [1] -23.1% | growth inhibition [2] -5.69% | viability increase [3] -1.41% | viability [4] 97.4% | viability [5] 95.2% | inhibition [6] 1.26% | RAM network inhibition [7] 2.61%

Nc1ccc(C(=O)c2ccc3c(c2)OCCO3)cc1N
inactive: growth inhibition [1] 4.75% | growth inhibition [2] 6.96% | viability increase [3] -6.58% | viability [4] 102% | viability [5] 97.5% | inhibition [6] 0.375% | RAM network inhibition [7] 4.41%

CCC1CC(C)(C(=O)Nc2ccc(S(N)(=O)=O)cc2)OC1=O (stereo not drawn)
inactive: growth inhibition [1] -2.94% | growth inhibition [2] 3.6% | viability increase [3] 1.12% | viability [4] 102% | viability [5] 98.1% | inhibition [6] 1.36% | RAM network inhibition [7] 3.69%

CC(=Nc1ccc(C)c(C)c1)C1=C(O)CSC1=O
inactive: growth inhibition [1] 1.08% | growth inhibition [2] -8.17% | viability increase [3] -2.54% | viability [4] 98.1% | viability [5] 90.3% | inhibition [6] 1.67% | RAM network inhibition [7] 4.33%
